This is an account of results in ChEMBL document CHEMBL4725360, “Optimization of Acetazolamide-Based Scaffold as Potent Inhibitors of Vancomycin-Resistant Enterococcus” (J Med Chem, 2020).

Molecules are shown by their SMILES. Converted amounts (≈) assume the structure as drawn. The source made the active and inactive calls. No cut-off for these calls is given here. Some results are limits rather than exact numbers.

The first data set deals with Enterococcus faecium. As to the kind of experiment: Antibacterial activity against Enterococcus faecium HM968 incubated for 18 to 20 hrs under aerobic condition by CLSI protocol based broth microdilution assay. The class given is functional. Particulars: time hrs 18-20. The method, boiled down: (§1)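 Broth microdilution per CLSI. Strains grown aerobically overnight on trypticase soy agar at 37 °C. Inoculum set to 0.5 McFarland, diluted in trypticase soy broth to about 5 × 10⁵ CFU/mL. Agents serially diluted, plates incubated aerobically at 37 °C for 18–20 h. MIC is the lowest concentration with no visible growth. Compound stocks 10 mg/mL in DMSO.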
In turn, `CC(C)(C)CC(=O)Nc1nnc(S(N)(=O)=O)s1` returned an MIC of 0.015 µg/mL (≈ 0.0539 µM).

For `NS(=O)(=O)c1nnc(NC(=O)C2CCCC2)s1`, 0.5 µg/mL (≈ 1.81 µM) was the least that counted as inhibitory (MIC).

With `NS(=O)(=O)c1nnc(NC(=O)CCC2CCCC2)s1`, the MIC is 0.06 µg/mL (≈ 0.197 µM).

A further data set relates to Enterococcus faecium. Description: Antibacterial activity against Enterococcus faecium HM965 incubated for 18 to 20 hrs under aerobic condition by CLSI protocol based broth microdilution assay. Particulars: time hrs 18-20. The class given is functional. The procedure, abridged:
as §1
Consider `CC(C)(C)CC(=O)Nc1nnc(S(N)(=O)=O)s1`, for which the MIC worked out at 0.015 µg/mL (≈ 0.0539 µM).

Turning to `NS(=O)(=O)c1nnc(NC(=O)C2CCCC2)s1`, inhibition of growth (MIC) required 0.25 µg/mL (≈ 0.905 µM).

Molecule `NS(=O)(=O)c1nnc(NC(=O)CCC2CCCC2)s1` showed an MIC of 0.06 µg/mL (≈ 0.197 µM).

The test system of a further data set is Enterococcus faecium. As to the kind of experiment: Antibacterial activity against Enterococcus faecium NR-31914 incubated for 18 to 20 hrs under aerobic condition by CLSI protocol based broth microdilution assay. The class given is functional. Particulars: time hrs 18-20. The procedure, abridged: as §1
Take `CC(C)(C)CC(=O)Nc1nnc(S(N)(=O)=O)s1`: the lowest concentration to inhibit growth (MIC) was 0.007 µg/mL (≈ 0.0251 µM).

As for `NS(=O)(=O)c1nnc(NC(=O)C2CCCC2)s1`, the lowest concentration to inhibit growth (MIC) was 0.5 µg/mL (≈ 1.81 µM).

Take `NS(=O)(=O)c1nnc(NC(=O)CCC2CCCC2)s1`: inhibition of growth (MIC) required 0.06 µg/mL (≈ 0.197 µM).

The next data set has as its system Enterococcus faecalis. Description: Antibacterial activity against Enterococcus faecalis HM-335 incubated for 18 to 20 hrs under aerobic condition by CLSI protocol based broth microdilution assay. The class given is functional. Particulars: time hrs 18-20. The procedure, abridged:
as §1
`CC(C)(C)CC(=O)Nc1nnc(S(N)(=O)=O)s1`: the MIC turned out to be 0.03 µg/mL (≈ 0.108 µM).

For the molecule `NS(=O)(=O)c1nnc(NC(=O)C2CCCC2)s1`, the minimal inhibitory concentration (MIC) is 0.5 µg/mL (≈ 1.81 µM).

Turning to `NS(=O)(=O)c1nnc(NC(=O)CCC2CCCC2)s1`, the minimum inhibitory concentration (MIC) is 0.06 µg/mL (≈ 0.197 µM).

Another data set deals with Enterococcus faecium. As to the kind of experiment: Antibacterial activity against Enterococcus faecium NR-31903 incubated for 18 to 20 hrs under aerobic condition by CLSI protocol based broth microdilution assay. Particulars: time hrs 18-20. The class given is functional. The procedure, abridged: as §1
The molecule `CC(C)(C)CC(=O)Nc1nnc(S(N)(=O)=O)s1` yielded an MIC of 0.015 µg/mL (≈ 0.0539 µM).

Regarding `NS(=O)(=O)c1nnc(NC(=O)C2CCCC2)s1`, the lowest concentration to inhibit growth (MIC) was 0.5 µg/mL (≈ 1.81 µM).

On to `NS(=O)(=O)c1nnc(NC(=O)CCC2CCCC2)s1`, for which the MIC came out at 0.03 µg/mL (≈ 0.0986 µM).

For a further data set, the system named is Enterococcus faecium. Description: Antibacterial activity against Enterococcus faecium NR-31972 incubated for 18 to 20 hrs under aerobic condition by CLSI protocol based broth microdilution assay. The class given is functional. Particulars: time hrs 18-20. The method, boiled down: as §1
Take `CC(C)(C)CC(=O)Nc1nnc(S(N)(=O)=O)s1`: 0.015 µg/mL (≈ 0.0539 µM) was the least that counted as inhibitory (MIC).

`NS(=O)(=O)c1nnc(NC(=O)C2CCCC2)s1` showed a minimal inhibitory concentration (MIC) of 1 µg/mL (≈ 3.62 µM).

In the case of `NS(=O)(=O)c1nnc(NC(=O)CCC2CCCC2)s1`, the lowest concentration to inhibit growth (MIC) was 0.03 µg/mL (≈ 0.0986 µM).

For a further data set, the system named is Enterococcus faecalis. Description: Antibacterial activity against Enterococcus faecalis HM-334 incubated for 18 to 20 hrs under aerobic condition by CLSI protocol based broth microdilution assay. Particulars: time hrs 18-20. The class given is functional. The method, boiled down:
as §1
`CC(C)(C)CC(=O)Nc1nnc(S(N)(=O)=O)s1` yielded a minimal inhibitory concentration (MIC) of 0.03 µg/mL (≈ 0.108 µM).

Consider `NS(=O)(=O)c1nnc(NC(=O)C2CCCC2)s1`, for which the lowest concentration to inhibit growth (MIC) was 0.5 µg/mL (≈ 1.81 µM).

Molecule `NS(=O)(=O)c1nnc(NC(=O)CCC2CCCC2)s1` gave an MIC of 0.015 µg/mL (≈ 0.0493 µM).

Another data set has as its system Enterococcus faecium. Description: Antibacterial activity against Enterococcus faecium NR-28978 incubated for 18 to 20 hrs under aerobic condition by CLSI protocol based broth microdilution assay. Particulars: time hrs 18-20. The class given is functional. The method, boiled down: as §1
Regarding `CC(C)(C)CC(=O)Nc1nnc(S(N)(=O)=O)s1`, it took 0.03 µg/mL (≈ 0.108 µM) to inhibit growth (MIC).

With `NS(=O)(=O)c1nnc(NC(=O)C2CCCC2)s1`, 0.5 µg/mL (≈ 1.81 µM) was the least that counted as inhibitory (MIC).

The molecule `NS(=O)(=O)c1nnc(NC(=O)CCC2CCCC2)s1` gave an MIC of 0.125 µg/mL (≈ 0.411 µM).

The next data set relates to Enterococcus faecium. As to the kind of experiment: Inhibition of carbonic anhydrase in Enterococcus faecium ATCC 700221 assessed as antibacterial activity incubated for 18 to 20 hrs in presence of 5% CO2 by CLSI protocol based broth microdilution assay. Particulars: time hrs 18-20. The method, boiled down: (§2)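 CLSI broth microdilution: inoculum about 5 × 10⁵ CFU/mL in trypticase soy broth with serial dilutions of agents. Paired plates incubated at 37 °C for 18–20 h, one set in ambient air ("normal"), the other under 5% CO₂. MIC is the lowest concentration completely inhibiting visible growth.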
In the case of `CC(C)(C)CC(=O)Nc1nnc(S(N)(=O)=O)s1`, the inhibition entry is “inactive”.

Turning to `NS(=O)(=O)c1nnc(NC(=O)C2CCCC2)s1`, the inhibition entry was “inactive”.

`NS(=O)(=O)c1nnc(NC(=O)CCC2CCCC2)s1`: the inhibition entry was “inactive”.

The next data set concerns Enterococcus faecium. As to the kind of experiment: Inhibition of carbonic anhydrase in Enterococcus faecium ATCC 700221 assessed as antibacterial activity incubated for 18 to 20 hrs in presence of ambient air by CLSI protocol based broth microdilution assay. Particulars: time hrs 18-20. The method, boiled down:
as §2
On to `CC(C)(C)CC(=O)Nc1nnc(S(N)(=O)=O)s1`, for which the inhibition result was “Active”.

On to `NS(=O)(=O)c1nnc(NC(=O)C2CCCC2)s1`, for which the inhibition entry is “Active”.

Take `NS(=O)(=O)c1nnc(NC(=O)CCC2CCCC2)s1`: the inhibition entry was “Active”.

Tested on in another data set: not listed separately
As to the kind of experiment: Cytotoxicity against human Caco2 cells incubated for 2 hrs by MTS assay. The class given is cell-based. Particulars: Caco-2 cells. The procedure, abridged: (§3)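 Caco-2 cells maintained in DMEM with 10% FBS, non-essential amino acids and penicillin-streptomycin at 37 °C, 5% CO₂. Compound exposure for 2 h in serum-free medium at several concentrations; DMSO-matched controls. Viability expressed relative to DMSO controls (mean ± SD), and CC₅₀ derived.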
With `CC(C)(C)CC(=O)Nc1nnc(S(N)(=O)=O)s1`, the CC50 at 2 h is more than 128 µg/mL.

`NS(=O)(=O)c1nnc(NC(=O)C2CCCC2)s1` registered a 50% cytotoxic concentration (CC50) at 2 h of more than 128 µg/mL.

As to `NS(=O)(=O)c1nnc(NC(=O)CCC2CCCC2)s1`, the CC50 at 2 h was more than 128 µg/mL.

A further data set concerns Enterococcus faecium. As to the kind of experiment: Antibacterial activity against Enterococcus faecium NR-31971 incubated for 18 to 20 hrs under aerobic condition by CLSI protocol based broth microdilution assay. The class given is functional. Particulars: time hrs 18-20. The method, boiled down:
as §1
For the molecule `CC(C)(C)CC(=O)Nc1nnc(S(N)(=O)=O)s1`, inhibition of growth (MIC) required 0.06 µg/mL (≈ 0.216 µM).

Molecule `NS(=O)(=O)c1nnc(NC(=O)C2CCCC2)s1` returned an MIC of 1 µg/mL (≈ 3.62 µM).

In turn, `NS(=O)(=O)c1nnc(NC(=O)CCC2CCCC2)s1` registered an MIC of 0.03 µg/mL (≈ 0.0986 µM).

The test system of a further data set is Enterococcus faecium. Description: Antibacterial activity against Enterococcus faecium ATCC 700221 by CLSI protocol based assay. The class given is functional.
Settings: not given
The procedure, abridged: as §1
On to `CCOc1ccc2nc(S(N)(=O)=O)sc2c1` [ETHOXZOLAMIDE], for which the MIC is 1 µg/mL (≈ 3.87 µM).

For the molecule `CC(=O)/N=c1/sc(S(N)(=O)=O)nn1C` [METHAZOLAMIDE], the MIC turned out to be 4 µg/mL (≈ 16.9 µM).

The test system of another data set is Enterococcus faecium. Description: Antibacterial activity against Enterococcus faecium NR-31916 incubated for 18 to 20 hrs under aerobic condition by CLSI protocol based broth microdilution assay. The class given is functional. Particulars: time hrs 18-20. The method, boiled down: as §1
In turn, `CC(C)(C)CC(=O)Nc1nnc(S(N)(=O)=O)s1` showed an MIC of 0.03 µg/mL (≈ 0.108 µM).

As to `NS(=O)(=O)c1nnc(NC(=O)C2CCCC2)s1`, the MIC stood at 0.5 µg/mL (≈ 1.81 µM).

`NS(=O)(=O)c1nnc(NC(=O)CCC2CCCC2)s1` had an MIC of 0.03 µg/mL (≈ 0.0986 µM).

The test system of the next data set is Enterococcus faecium. Description: Antibacterial activity against Enterococcus faecium NR-32065 incubated for 18 to 20 hrs under aerobic condition by CLSI protocol based broth microdilution assay. The class given is functional. Particulars: time hrs 18-20. The method, boiled down:
as §1
Take `CC(C)(C)CC(=O)Nc1nnc(S(N)(=O)=O)s1`: 0.007 µg/mL (≈ 0.0251 µM) was the least that counted as inhibitory (MIC).

Molecule `NS(=O)(=O)c1nnc(NC(=O)C2CCCC2)s1` returned an MIC of 0.5 µg/mL (≈ 1.81 µM).

As to `NS(=O)(=O)c1nnc(NC(=O)CCC2CCCC2)s1`, the lowest concentration to inhibit growth (MIC) was 0.06 µg/mL (≈ 0.197 µM).

A further data set deals with Enterococcus faecium. Description: Antibacterial activity against Enterococcus faecium NR-32052 incubated for 18 to 20 hrs under aerobic condition by CLSI protocol based broth microdilution assay. The class given is functional. Particulars: time hrs 18-20. The procedure, abridged:
as §1
`CC(C)(C)CC(=O)Nc1nnc(S(N)(=O)=O)s1` yielded an MIC of 0.015 µg/mL (≈ 0.0539 µM).

`NS(=O)(=O)c1nnc(NC(=O)C2CCCC2)s1` displayed an MIC of 0.5 µg/mL (≈ 1.81 µM).

For `NS(=O)(=O)c1nnc(NC(=O)CCC2CCCC2)s1`, the minimal inhibitory concentration (MIC) was 0.06 µg/mL (≈ 0.197 µM).

The test system of the next data set is Caco-2. Description: Cytotoxicity against human Caco2 cells at 128 ug/ml incubated for 2 hrs by MTS assay. The class given is cell-based. Particulars: caco-2, 2 h, dose 128 µg/ml. The procedure, abridged:
as §3
For `CC(C)(C)CC(=O)Nc1nnc(S(N)(=O)=O)s1`, the Activity result is “Non-Toxic”.

With `NS(=O)(=O)c1nnc(NC(=O)C2CCCC2)s1`, the Activity entry was “Non-Toxic”.

`NS(=O)(=O)c1nnc(NC(=O)CCC2CCCC2)s1`: the Activity entry was “Non-Toxic”.

A further data set relates to Enterococcus faecalis. Description: Antibacterial activity against Enterococcus faecalis NR-31975 incubated for 18 to 20 hrs under aerobic condition by CLSI protocol based broth microdilution assay. The class given is functional, organism-based. Particulars: time hrs 18-20. The procedure, abridged: as §1
`CC(C)(C)CC(=O)Nc1nnc(S(N)(=O)=O)s1`: the result was Active.

As for `NS(=O)(=O)c1nnc(NC(=O)C2CCCC2)s1`, the result was Active.

Take `NS(=O)(=O)c1nnc(NC(=O)CCC2CCCC2)s1`: the outcome was Active.

The test system of another data set is Enterococcus faecalis. Description: Antibacterial activity against Enterococcus faecalis NR-31970 incubated for 18 to 20 hrs under aerobic condition by CLSI protocol based broth microdilution assay. The class given is functional, organism-based. Particulars: time hrs 18-20. The procedure, abridged:
as §1
As to `CC(C)(C)CC(=O)Nc1nnc(S(N)(=O)=O)s1`, the result was Active.

`NS(=O)(=O)c1nnc(NC(=O)C2CCCC2)s1`: the outcome was Active.

For the molecule `NS(=O)(=O)c1nnc(NC(=O)CCC2CCCC2)s1`, the result was Active.
